A selection: hits, their analogues and other compounds. The true share with any hit is near 2.2%.
CAL PDZ FP-1 = inhibitors of human CAL PDZ peptide binding; Q9HD26; actives 0.02% (n = 330,000); inhibition, % at 20 µM; purified CAL PDZ, TMR-peptide fluorescence polarization, 1 h;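 active = highest replicate inhibition of at least 40%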;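 also: plate controls were DMSO neutral control wells for no effect and unlabeled competitor peptide control wells for full effect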
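System: tagged CAL PDZ domain. Schedule: 1 h room-temperature incubation prior to read. Signal: fluorescence polarization (mP). Measure: percent inhibition from loss of millipolarization.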
Rtt109 HAT inh = C. albicans Rtt109 histone acetyltransferase inhibition; purified Rtt109/Vps75, ThioGlo CoA-SH fluorescence, 4 h; inhibition, % at 34.9 µM; actives 0.16% (n = 330,000); AID 540336;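 active = inhibition of at least 50% in every replicate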
CAL PDZ FP-2 = blocks peptide binding to the human CAL PDZ domain | Q9HD26 | purified CAL PDZ, TMR-peptide fluorescence polarization, 1 h | inhibition, % at 24.9 µM | actives 0.92% (n = 300,000) | AID 602252;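 active = mean inhibition of at least 30% with at least half of replicates also reaching 30%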;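 also: 0% = DMSO neutral control and 100% = excess unlabeled competitor peptide PRC23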
Dyrk1A ADPGlo = inhibitors of rat Dyrk1A kinase | AID 504441 | actives 0.43% (n = 310,000) | ADP-Glo luminescence, NFATc1 peptide | Q63470 | inhibition, % at 12.5 µM; in the data active = inhibition above about 50%;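 also: plate controls were vehicle with enzyme for no effect and no enzyme for full effect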
dFosB act-1 = mouse delta FosB homodimer activation. P13346. purified delta FosB, TAMRA-CDK5 oligo fluorescence polarization; percent of positive-control signal above neutral wells. activation, % at 25 µM. actives 0.99% (n = 340,000);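 active = mean activation above about 17%, with every replicate also reaching it, limit read from the data, passing the limit was not always enough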
CDK5 inh = blocks human CDK5/p35 kinase activity; Q00535+Q15078; Recombinant CDK5/p35, ADP-Glo luminescence, 60 min; inhibition, % at 10 µM; actives 0.01% (n = 330,000);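 active = highest replicate inhibition of at least 50% and at least 75% of replicates reaching 50%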;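 also: plate controls were DMSO neutral control for no effect and GW8510 at 10 µM for full effect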
Target sequence (Q00535 whole entry, looked up): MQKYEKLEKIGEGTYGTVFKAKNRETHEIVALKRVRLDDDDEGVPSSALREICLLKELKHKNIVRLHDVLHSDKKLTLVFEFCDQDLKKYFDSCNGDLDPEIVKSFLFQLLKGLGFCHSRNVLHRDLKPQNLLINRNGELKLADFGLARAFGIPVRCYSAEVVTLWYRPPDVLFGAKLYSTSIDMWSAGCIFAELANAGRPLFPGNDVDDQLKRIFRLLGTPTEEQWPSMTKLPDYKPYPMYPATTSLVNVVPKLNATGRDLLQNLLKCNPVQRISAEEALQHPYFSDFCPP
Target sequence (Q15078 whole entry, looked up): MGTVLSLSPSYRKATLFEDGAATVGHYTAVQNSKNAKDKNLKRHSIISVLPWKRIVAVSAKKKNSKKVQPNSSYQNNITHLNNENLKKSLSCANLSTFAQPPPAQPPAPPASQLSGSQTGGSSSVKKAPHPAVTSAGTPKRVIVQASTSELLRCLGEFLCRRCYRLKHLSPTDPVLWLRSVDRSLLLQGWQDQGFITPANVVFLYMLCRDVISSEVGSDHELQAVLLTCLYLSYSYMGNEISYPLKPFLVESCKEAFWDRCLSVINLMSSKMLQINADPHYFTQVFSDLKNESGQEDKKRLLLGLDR
dFosB act-2 = activators of mouse delta FosB homodimer DNA binding; shares compounds with dFosB act-1; purified delta FosB, TAMRA-CDK5 oligo fluorescence polarization; normalised: neutral wells 0, positive control 100; activation, % at 24.9 µM; 2,400 tested, under 10 active; AID 588690;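 active = highest replicate activation at or above 34% and every replicate reaching that threshold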;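 also: higher polarization means more probe DNA bound by delta FosB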
* = called active by the depositor; ? = inconclusive; · = not tested or not shown.

SMILES | CAL PDZ FP-1 | Rtt109 HAT inh | CAL PDZ FP-2 | Dyrk1A ADPGlo | dFosB act-1 | CDK5 inh | dFosB act-2
CC(=O)Nc1ccccc1-c1nc2ccccc2nc1OCC(=O)c1ccc2ccccc2c1 | -2.1 | -2.2 | -0.6 | 0.7 | 30.4* | -0.3 | -3.9
O=C(Cn1c(=O)n(CCCC(=O)NC2CCCC2)c(=O)c2ccccc21)NCCC1=CCCCC1 | -0.9 | -10.9 | 5.7 | 2.1 | -7.6 | 0.3 | ·
CC1CCN(c2ccc(NC(=O)c3ccccc3[N+](=O)[O-])cc2)CC1 | -0.4 | -3.5 | 2.3 | -0.5 | -1.9 | -3.5 | ·
CCOC(=O)Nc1cccc(OCC(=O)Nc2ccc3c(c2)CCC3)c1 | 2.0 | -0.9 | -1.6 | · | 23.0* | 0.9 | -1.1
COc1ccc(-c2cc(C(=O)Nc3nc4ccccc4s3)c3ccccc3n2)cc1OC | -2.3 | 2.9 | -3.0 | -4.9 | 65.2* | -1.1 | ?
Cc1ccc(CNS(=O)(=O)c2ccc(F)c(F)c2)n1C | 0.8 | 2.4 | -0.8 | 0.3 | 3.9 | -0.7 | ·
COc1cc(/C=C/C(=O)OCC(=O)NCC(=O)Nc2cccc(C)c2C)ccc1OC(F)F | -1.3 | -12.7 | -2.1 | · | 20.4* | -0.8 | 3.1
CC(=O)c1ccc(N(C(=O)CS(=O)CC(=O)Nc2ccc(F)cc2)C(C(=O)NC2CCCCC2)c2cccs2)cc1 (stereo not given) | -1.5 | -8.0 | -1.7 | -6.2 | 20.1* | -0.7 | 1.3
Cc1cc(C)cc(NC(=O)C2CCN(S(=O)(=O)c3ccc4[nH]c(=O)ccc4c3)CC2)c1 | 0.4 | -2.9 | -2.4 | 1.5 | 46.3* | 1.0 | -4.8
Cc1cc(C)c2nc(/N=C(\N)NC(=O)Nc3ccccc3)nc(C)c2c1 | -7.4 | 5.8 | · | 4.6 | 51.9* | 0.3 | 1.5
Cc1cc(C)c2nc(/N=C(\N)NC(=O)c3ccccc3)nc(C)c2c1 | -1.7 | -10.7 | 9.5 | 5.0 | -11.6 | -0.6 | ·
C#CCN1C(C)=CC(=O)[C@@H](O)[C@H]1c1ccccc1Br | -0.9 | 5.9 | -8.1 | 2.0 | -4.0 | 0.7 | ·
CCOC(=O)c1cccc(NC(=O)Cn2c(CC(=O)NC)nc3ccccc32)c1 | -0.8 | -3.4 | · | 0.0 | 40.6* | -3.2 | 0.6
Cc1cc(C(=O)CN(Cc2ccc(F)cc2)S(=O)(=O)c2ccc3c(c2)OCCO3)c(C)n1C | -0.8 | 3.0 | -2.2 | -6.2 | -0.3 | -1.7 | ·
CCOC(=O)c1c(C)[nH]c(C(=O)OCC(=O)Nc2cccnc2Cl)c1C | -2.3 | -0.9 | -5.2 | 1.9 | -4.0 | 0.1 | ·
CC(C)(C)OC(=O)N(Cc1ccccc1)Cc1ccccc1OCc1cccc(NC(=O)c2ccccc2)c1 | -0.3 | 8.3 | -4.1 | · | -11.3 | 0.0 | ·
CN(C)CCN(C(=O)c1cccc2ccccc12)c1nc2cc3c(cc2s1)OCO3 | -0.7 | 35.5 | -1.8 | 1.1 | 41.0* | -0.9 | -0.5
CCOC(=O)Cn1c(C)c(Br)c(=O)c2cccc(C)c21 | -2.1 | -5.0 | -6.2 | 2.9 | -9.4 | -0.5 | ·
COc1ccc(CC(=O)OCC(=O)Nc2ccc(C(=O)Nc3ccc(OC)cc3)cc2)cc1 | -18.6 | -4.6 | -0.6 | -5.1 | 22.4* | 1.5 | 6.1
COc1ccccc1NC(=O)Cc1nnc(SCC(=O)c2ccccc2)n1C | -3.3 | -2.1 | -5.7 | -3.1 | 2.9 | -1.6 | ·
Cc1cc(C(=O)NCCN2CCOCC2)c2ccccc2n1 | -1.6 | 19.2 | · | 17.2 | -0.4 | 0.8 | ·
COc1cc(CNCCN(C)C)c(Br)cc1OC1CCCC1 | -1.3 | -0.3 | · | 12.2 | -10.3 | -0.8 | ·
O=C(COC(=O)CNS(=O)(=O)c1ccc(Cl)cc1)NC1CCCCC1 | -3.1 | 11.0 | -7.9 | 9.1 | -6.2 | 0.1 | ·
CCN(c1ccccc1)S(=O)(=O)c1ccc(C(=O)N(CCCN(C)C)c2nc3cc4c(cc3s2)OCO4)cc1 | -1.0 | 38.1 | 9.5 | 2.4 | 29.0* | 3.7 | -3.4
O=C(N/N=C/c1c(F)cccc1Cl)c1cc(C2CC2)[nH]n1 | -3.9 | -3.1 | -0.7 | · | -8.4 | · | ·
SMILES | CAL PDZ FP-1 | Rtt109 HAT inh | CAL PDZ FP-2 | Dyrk1A ADPGlo | dFosB act-1 | CDK5 inh | dFosB act-2
Cc1[nH]nc(Sc2ccccn2)c1[N+](=O)[O-] | -3.5 | 1.4 | 4.5 | -2.2 | -5.3 | 1.0 | ·
O=c1nc(Nc2ccc(OCc3ccccc3)cc2)sc2ncccc12 | -2.3 | -10.8 | -1.2 | -1.1 | 19.5* | 0.3 | -0.9
CCc1c(C)nc2ncnn2c1N1CCN(S(=O)(=O)c2ccc(OC)cc2)CC1 | -0.8 | -12.8 | 4.0 | -4.0 | -4.6 | 0.0 | ·
COc1cc(NC(=O)COC(=O)c2n[nH]c3ccccc23)c(C)cc1[N+](=O)[O-] | -0.1 | -0.2 | · | 11.4 | 31.9* | -3.3 | -0.8
CCOC(=O)c1cc(NC(=O)CC(C)(C)CC(=O)O)ccc1N1CCCCC1 | -0.1 | 10.3 | · | 2.2 | -0.8 | -0.7 | ·
O=C(Cc1csc(Nc2nc(=S)[nH]c3ccccc23)n1)NCc1ccc(Cl)cc1 | -2.8 | -1.0 | · | 7.2 | -1.3 | -1.8 | ·
Cc1ccc(NC(=O)COC(=O)c2cccc(N3C(=O)c4ccccc4C3=O)c2)cc1 | 0.7 | 6.4 | 1.0 | -4.1 | 49.9* | 0.0 | -2.2
Cc1ccc(NC(=O)c2cc(-c3cc(Cl)ccc3O)n[nH]2)cc1C | 0.9 | -1.2 | -2.0 | -0.5 | 22.3* | 0.9 | 3.6
Cc1cc(C(=O)COC(=O)c2ccc(NC(=O)CC#N)cc2)c(C)n1C1CC1 | -2.8 | 1.7 | 0.4 | -8.8 | -6.3 | 2.5 | ·
CC(=O)c1cccc(S(=O)(=O)NCC2CCCCC2)c1 | -1.3 | -5.3 | · | -1.4 | -6.7 | -0.3 | ·
O=C(Nc1cccc(-c2cn3cccnc3n2)c1)c1ccco1 | 0.3 | -42.0 | · | -0.5 | -18.6 | -1.7 | ·
CS(=O)(=O)c1ccc2nc(NC(=O)Nc3ccccc3F)sc2c1 | -0.4 | -0.9 | 18.0 | -1.8 | 19.9* | 0.9 | 0.0
COC(=O)COc1ccc(/C=C2\SC(=O)N(CC(=O)Nc3ccccc3F)C2=O)cc1 | -1.7 | 12.4 | · | -3.1 | 32.7* | 1.4 | -2.3
CCOC(=O)N1CCN(S(=O)(=O)c2ccc(C(=O)Nc3nc4ccc(F)cc4s3)cc2)CC1 | -1.6 | -5.3 | -6.7 | 6.7 | 57.3* | -1.3 | -6.0
Cc1cc(C(=O)COc2ccccc2C(N)=O)c(C)n1C1CC1 | -5.2 | -13.2 | 0.1 | -4.1 | -5.2 | -0.8 | ·
CCCCc1cc(=O)oc2cc(C)cc(OCC(=O)Nc3cccnc3)c12 | 0.1 | -2.7 | -0.3 | -3.3 | 8.9 | 0.6 | ·
COP(=O)(OC)C(Nc1ccc(C)cc1)c1ccc([N+](=O)[O-])cc1 (stereo not given) | 0.7 | 4.3 | -3.4 | 9.3 | 2.6 | 0.4 | ·
Cc1ccc(NC(=O)CCC(=O)NNC(=O)COc2ccc([N+](=O)[O-])cc2)c(C)c1 | -1.5 | -1.6 | -3.8 | -2.1 | 7.8 | -1.5 | ·

Screens (PubChem)
